{
  "source": "ChEMBL document CHEMBL3232871",
  "about": "“Synthesis and structure-activity analysis of diphenylpyrazolodiazene inhibitors of the HIV-1 Nef virulence factor” (Bioorg Med Chem Lett, 2014)",
  "key": {"[1]": {"test_system": "TZM-bl", "test": "Inhibition of HIV protein Nef in TZM-bl cells assessed decrease in HIV infectivity at 3 uM after 48 hrs by TZM-bl HIV infectivity assay", "type": "cell-based", "conditions": "Human immunodeficiency virus", "procedure,_shortened": "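TZM-bl reporter cells (HIV-1 LTR-driven luciferase) received compound at 3 μM and were then infected with wild-type HIV-1 NL4-3. Luciferase was read 48 h later. Signal from cells infected with Nef-defective HIV was subtracted, and values are mean percent of untreated-cell control ± SEM.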"}, "[2]": {"test": "Cytotoxicity against human TZM-bl cells by Cell Titer Blue cell viability assay", "type": "cell-based", "procedure,_shortened": "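Viability of TZM-bl reporter cells was measured by Cell Titer Blue at the same compound concentration used in the HIV-1 infectivity assay (3 μM).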"}},
  "note": "The source made the active and inactive calls. No cut-off for these calls is given here.",
  "data": [
    {"smiles": "COc1ccccc1/N=N/c1c(-c2ccc([N+](=O)[O-])cc2)nn(C(N)=S)c1O", "values": [
      {"measurement": "Nef inhibition activity call (active/inactive)", "setting": "[1]", "value": "inactive"},
      {"measurement": "Activity", "setting": "[2]", "value": "Non-toxic"}
    ]},
    {"smiles": "NC(=S)n1nc(-c2ccc([N+](=O)[O-])cc2)c(/N=N/c2ccc(F)cc2)c1O", "values": [
      {"measurement": "Activity", "setting": "[2]", "value": "Non-toxic"}
    ]},
    {"smiles": "NC(=O)n1nc(-c2ccc([N+](=O)[O-])cc2)c(/N=N/c2ccc(Cl)cc2)c1O", "values": [
      {"measurement": "Activity", "setting": "[2]", "value": "Non-toxic"}
    ]},
    {"smiles": "NC(=O)n1nc(-c2ccc([N+](=O)[O-])cc2)c(/N=N/c2cncc(Cl)c2)c1O", "values": [
      {"measurement": "Activity", "setting": "[2]", "value": "Non-toxic"}
    ]},
    {"smiles": "NC(=S)n1nc(-c2ccc([N+](=O)[O-])cc2)c(/N=N/c2cncc(Cl)c2)c1O", "values": [
      {"measurement": "Nef inhibition activity call (active/inactive)", "setting": "[1]", "value": "Active"},
      {"measurement": "Activity", "setting": "[2]", "value": "Non-toxic"}
    ]},
    {"smiles": "NC(=S)n1nc(-c2ccccc2)c(/N=N/c2cccc(Cl)c2)c1O", "values": [
      {"measurement": "Nef inhibition activity call (active/inactive)", "setting": "[1]", "value": "inactive"},
      {"measurement": "Activity", "setting": "[2]", "value": "Non-toxic"}
    ]},
    {"smiles": "NC(=S)n1nc(-c2ccc([N+](=O)[O-])cc2)c(/N=N/c2ccccc2Cl)c1O", "values": [
      {"measurement": "Nef inhibition activity call (active/inactive)", "setting": "[1]", "value": "inactive"},
      {"measurement": "Activity", "setting": "[2]", "value": "Non-toxic"}
    ]},
    {"smiles": "Oc1[nH]nc(-c2ccccc2)c1/N=N/c1ccccc1", "values": [
      {"measurement": "Nef inhibition activity call (active/inactive)", "setting": "[1]", "value": "inactive"},
      {"measurement": "Activity", "setting": "[2]", "value": "Non-toxic"}
    ]},
    {"smiles": "NC(=O)n1nc(-c2ccc(F)cc2)c(/N=N/c2cccnc2)c1O", "values": [
      {"measurement": "Activity", "setting": "[2]", "value": "Non-toxic"}
    ]},
    {"smiles": "Oc1[nH]nc(-c2ccc(F)cc2)c1/N=N/c1cncc(Cl)c1", "values": [
      {"measurement": "Nef inhibition activity call (active/inactive)", "setting": "[1]", "value": "inactive"},
      {"measurement": "Activity", "setting": "[2]", "value": "Non-toxic"}
    ]},
    {"smiles": "NC(=S)n1nc(-c2ccc(C(F)(F)F)cc2)c(/N=N/c2cccc(Cl)c2)c1O", "values": [
      {"measurement": "Nef inhibition activity call (active/inactive)", "setting": "[1]", "value": "Active"},
      {"measurement": "Activity", "setting": "[2]", "value": "Non-toxic"}
    ]},
    {"smiles": "COc1cccc(/N=N/c2c(-c3ccc([N+](=O)[O-])cc3)nn(C(N)=S)c2O)c1", "values": [
      {"measurement": "Nef inhibition activity call (active/inactive)", "setting": "[1]", "value": "inactive"},
      {"measurement": "Activity", "setting": "[2]", "value": "Non-toxic"}
    ]},
    {"smiles": "NC(=S)n1nc(-c2ccc([N+](=O)[O-])cc2)c(/N=N/c2ccccc2F)c1O", "values": [
      {"measurement": "Activity", "setting": "[2]", "value": "Non-toxic"}
    ]},
    {"smiles": "COc1ccc(-c2nn(C(N)=S)c(O)c2/N=N/c2cccc(Cl)c2)cc1", "values": [
      {"measurement": "Nef inhibition activity call (active/inactive)", "setting": "[1]", "value": "inactive"},
      {"measurement": "Activity", "setting": "[2]", "value": "Non-toxic"}
    ]},
    {"smiles": "NC(=O)n1nc(-c2ccc([N+](=O)[O-])cc2)c(/N=N/c2cccnc2)c1O", "values": [
      {"measurement": "Activity", "setting": "[2]", "value": "Non-toxic"}
    ]},
    {"smiles": "NC(=S)n1nc(-c2ccc([N+](=O)[O-])cc2)c(/N=N/c2cccc(F)c2)c1O", "values": [
      {"measurement": "Activity", "setting": "[2]", "value": "Non-toxic"}
    ]},
    {"smiles": "NC(=O)n1nc(-c2ccc(F)cc2)c(/N=N/c2cncc(Cl)c2)c1O", "values": [
      {"measurement": "Activity", "setting": "[2]", "value": "Non-toxic"}
    ]},
    {"smiles": "NC(=S)n1nc(-c2ccc([N+](=O)[O-])cc2)c(/N=N/c2cccc(Cl)c2)c1O", "values": [
      {"measurement": "Activity", "setting": "[2]", "value": "Non-toxic"}
    ]},
    {"smiles": "Oc1[nH]nc(-c2ccc(F)cc2)c1/N=N/c1cccnc1", "values": [
      {"measurement": "Activity", "setting": "[2]", "value": "Non-toxic"}
    ]},
    {"smiles": "COc1ccc(/N=N/c2c(-c3ccc([N+](=O)[O-])cc3)n[nH]c2O)cc1", "values": [
      {"measurement": "Nef inhibition activity call (active/inactive)", "setting": "[1]", "value": "Active"},
      {"measurement": "Activity", "setting": "[2]", "value": "Non-toxic"}
    ]},
    {"smiles": "NC(=S)n1nc(-c2ccc([N+](=O)[O-])cc2)c(/N=N/c2ccc(Cl)cc2)c1O", "values": [
      {"measurement": "Nef inhibition activity call (active/inactive)", "setting": "[1]", "value": "Active"},
      {"measurement": "Activity", "setting": "[2]", "value": "Non-toxic"}
    ]},
    {"smiles": "NC(=S)n1nc(-c2ccc([N+](=O)[O-])cc2)c(/N=N/c2cccnc2)c1O", "values": [
      {"measurement": "Nef inhibition activity call (active/inactive)", "setting": "[1]", "value": "Active"},
      {"measurement": "Activity", "setting": "[2]", "value": "Non-toxic"}
    ]},
    {"smiles": "NC(=O)n1nc(-c2ccc(F)cc2)c(/N=N/c2cccc(Cl)c2)c1O", "values": [
      {"measurement": "Nef inhibition activity call (active/inactive)", "setting": "[1]", "value": "Active"},
      {"measurement": "Activity", "setting": "[2]", "value": "Non-toxic"}
    ]},
    {"smiles": "NC(=O)n1nc(-c2ccc([N+](=O)[O-])cc2)c(/N=N/c2cccc(Cl)c2)c1O", "values": [
      {"measurement": "Nef inhibition activity call (active/inactive)", "setting": "[1]", "value": "inactive"},
      {"measurement": "Activity", "setting": "[2]", "value": "Non-toxic"}
    ]}
  ]
}
